Test results taken from article PMC5532717 (ACS Central Science, 2017).

Tests used:
[1] = Solvolytic stability in McIlvaine buffer pH 4.0 by NMR; format: physicochemical; conditions: McIlvaine buffer pH 4.0, room temperature, 24 h, 1H NMR
GBA3 = molecular target: T1, GBA3 (Homo sapiens, UniProt Q9H227); assay: Competitive ABPP against β-glucosidase probe 14, GBA3+ HEK293T lysate; format: biochemical; conditions: 5 from 30 to 0 μM, 1 h at 37 °C, pH 6.0
T1 sequence (Q9H227 1-469): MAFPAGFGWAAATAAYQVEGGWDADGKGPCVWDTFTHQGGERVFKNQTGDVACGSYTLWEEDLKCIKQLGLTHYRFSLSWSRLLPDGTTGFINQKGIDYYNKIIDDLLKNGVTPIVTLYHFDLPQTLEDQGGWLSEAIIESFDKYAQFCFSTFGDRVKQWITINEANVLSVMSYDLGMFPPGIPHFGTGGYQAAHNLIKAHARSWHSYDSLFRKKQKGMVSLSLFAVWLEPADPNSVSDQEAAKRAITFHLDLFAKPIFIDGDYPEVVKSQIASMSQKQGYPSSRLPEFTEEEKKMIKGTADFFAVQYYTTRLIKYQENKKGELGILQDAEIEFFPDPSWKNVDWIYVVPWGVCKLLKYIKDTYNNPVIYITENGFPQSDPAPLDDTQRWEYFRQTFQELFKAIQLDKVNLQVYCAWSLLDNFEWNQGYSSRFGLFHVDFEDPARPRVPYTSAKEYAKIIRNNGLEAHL

GANAB = molecular target: T2, GANAB (Homo sapiens, UniProt Q14697); assay: Competitive ABPP against probe 13 in fibroblast lysates, pH 7; format: biochemical; conditions: pH 7, preincubation 15, 30 or 60 min
T2 sequence (Q14697 29-944): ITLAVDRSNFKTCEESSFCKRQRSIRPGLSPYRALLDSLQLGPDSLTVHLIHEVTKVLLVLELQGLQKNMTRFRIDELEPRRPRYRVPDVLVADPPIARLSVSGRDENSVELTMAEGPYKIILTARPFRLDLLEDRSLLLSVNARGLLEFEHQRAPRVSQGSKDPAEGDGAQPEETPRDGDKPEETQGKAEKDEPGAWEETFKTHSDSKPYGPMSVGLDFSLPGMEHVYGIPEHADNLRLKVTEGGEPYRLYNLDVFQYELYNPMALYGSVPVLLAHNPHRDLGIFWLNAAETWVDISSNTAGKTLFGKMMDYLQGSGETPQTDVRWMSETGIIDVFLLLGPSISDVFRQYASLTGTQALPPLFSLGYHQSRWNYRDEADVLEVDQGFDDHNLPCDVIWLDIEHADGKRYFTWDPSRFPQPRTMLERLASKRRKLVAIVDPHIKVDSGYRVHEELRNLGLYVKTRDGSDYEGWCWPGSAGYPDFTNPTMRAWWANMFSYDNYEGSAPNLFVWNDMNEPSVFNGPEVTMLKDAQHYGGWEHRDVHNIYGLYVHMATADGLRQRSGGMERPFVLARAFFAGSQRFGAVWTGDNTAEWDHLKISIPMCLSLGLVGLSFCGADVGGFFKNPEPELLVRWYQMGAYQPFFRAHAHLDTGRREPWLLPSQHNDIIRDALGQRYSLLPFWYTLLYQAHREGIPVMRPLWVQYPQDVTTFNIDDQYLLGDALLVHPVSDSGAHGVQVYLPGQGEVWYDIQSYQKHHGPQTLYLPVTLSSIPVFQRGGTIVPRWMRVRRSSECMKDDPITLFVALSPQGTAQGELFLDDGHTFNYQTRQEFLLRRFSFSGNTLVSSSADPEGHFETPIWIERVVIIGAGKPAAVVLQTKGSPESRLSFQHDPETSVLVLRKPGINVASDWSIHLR
T2 sequence (P14314 15-528 partner): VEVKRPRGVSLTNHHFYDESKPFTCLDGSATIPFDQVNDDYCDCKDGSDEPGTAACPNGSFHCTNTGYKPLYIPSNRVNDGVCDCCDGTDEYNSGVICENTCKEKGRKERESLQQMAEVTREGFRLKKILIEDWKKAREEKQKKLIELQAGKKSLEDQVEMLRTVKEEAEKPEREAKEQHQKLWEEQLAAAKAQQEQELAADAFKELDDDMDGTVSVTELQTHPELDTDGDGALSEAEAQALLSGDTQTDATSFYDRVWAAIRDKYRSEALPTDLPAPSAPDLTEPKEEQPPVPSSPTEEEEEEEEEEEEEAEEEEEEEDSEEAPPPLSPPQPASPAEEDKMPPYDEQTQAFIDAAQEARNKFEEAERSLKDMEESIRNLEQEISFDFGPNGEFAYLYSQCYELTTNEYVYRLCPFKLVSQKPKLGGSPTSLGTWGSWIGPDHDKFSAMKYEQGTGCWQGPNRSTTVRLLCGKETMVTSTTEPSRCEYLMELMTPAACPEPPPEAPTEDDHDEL
How it was run: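 Human normal dermal fibroblast homogenate (17.6 μg total protein) in 150 mM McIlvaine buffer for 5 min on ice, at pH 4 for GAA and pH 7 for GANAB. Exposed to test compound for 15, 30 or 60 min at 37 °C, then labeled with Cy5 aziridine probe 13 for 30 min at 37 °C. Denatured at 98 °C, 10% SDS–PAGE, Cy5 in-gel fluorescence scan.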

sucrase-isomaltase (SIS) = sucrase-isomaltase (SIS) (Mus musculus, UniProt B5THE3); assay: Competitive ABPP against probe 13 in mouse gastrointestinal lysate; format: biochemical; conditions: mouse intestine lysate, 1 h at 37 °C
Sequence of sucrase-isomaltase (SIS) (B5THE3 1-1818): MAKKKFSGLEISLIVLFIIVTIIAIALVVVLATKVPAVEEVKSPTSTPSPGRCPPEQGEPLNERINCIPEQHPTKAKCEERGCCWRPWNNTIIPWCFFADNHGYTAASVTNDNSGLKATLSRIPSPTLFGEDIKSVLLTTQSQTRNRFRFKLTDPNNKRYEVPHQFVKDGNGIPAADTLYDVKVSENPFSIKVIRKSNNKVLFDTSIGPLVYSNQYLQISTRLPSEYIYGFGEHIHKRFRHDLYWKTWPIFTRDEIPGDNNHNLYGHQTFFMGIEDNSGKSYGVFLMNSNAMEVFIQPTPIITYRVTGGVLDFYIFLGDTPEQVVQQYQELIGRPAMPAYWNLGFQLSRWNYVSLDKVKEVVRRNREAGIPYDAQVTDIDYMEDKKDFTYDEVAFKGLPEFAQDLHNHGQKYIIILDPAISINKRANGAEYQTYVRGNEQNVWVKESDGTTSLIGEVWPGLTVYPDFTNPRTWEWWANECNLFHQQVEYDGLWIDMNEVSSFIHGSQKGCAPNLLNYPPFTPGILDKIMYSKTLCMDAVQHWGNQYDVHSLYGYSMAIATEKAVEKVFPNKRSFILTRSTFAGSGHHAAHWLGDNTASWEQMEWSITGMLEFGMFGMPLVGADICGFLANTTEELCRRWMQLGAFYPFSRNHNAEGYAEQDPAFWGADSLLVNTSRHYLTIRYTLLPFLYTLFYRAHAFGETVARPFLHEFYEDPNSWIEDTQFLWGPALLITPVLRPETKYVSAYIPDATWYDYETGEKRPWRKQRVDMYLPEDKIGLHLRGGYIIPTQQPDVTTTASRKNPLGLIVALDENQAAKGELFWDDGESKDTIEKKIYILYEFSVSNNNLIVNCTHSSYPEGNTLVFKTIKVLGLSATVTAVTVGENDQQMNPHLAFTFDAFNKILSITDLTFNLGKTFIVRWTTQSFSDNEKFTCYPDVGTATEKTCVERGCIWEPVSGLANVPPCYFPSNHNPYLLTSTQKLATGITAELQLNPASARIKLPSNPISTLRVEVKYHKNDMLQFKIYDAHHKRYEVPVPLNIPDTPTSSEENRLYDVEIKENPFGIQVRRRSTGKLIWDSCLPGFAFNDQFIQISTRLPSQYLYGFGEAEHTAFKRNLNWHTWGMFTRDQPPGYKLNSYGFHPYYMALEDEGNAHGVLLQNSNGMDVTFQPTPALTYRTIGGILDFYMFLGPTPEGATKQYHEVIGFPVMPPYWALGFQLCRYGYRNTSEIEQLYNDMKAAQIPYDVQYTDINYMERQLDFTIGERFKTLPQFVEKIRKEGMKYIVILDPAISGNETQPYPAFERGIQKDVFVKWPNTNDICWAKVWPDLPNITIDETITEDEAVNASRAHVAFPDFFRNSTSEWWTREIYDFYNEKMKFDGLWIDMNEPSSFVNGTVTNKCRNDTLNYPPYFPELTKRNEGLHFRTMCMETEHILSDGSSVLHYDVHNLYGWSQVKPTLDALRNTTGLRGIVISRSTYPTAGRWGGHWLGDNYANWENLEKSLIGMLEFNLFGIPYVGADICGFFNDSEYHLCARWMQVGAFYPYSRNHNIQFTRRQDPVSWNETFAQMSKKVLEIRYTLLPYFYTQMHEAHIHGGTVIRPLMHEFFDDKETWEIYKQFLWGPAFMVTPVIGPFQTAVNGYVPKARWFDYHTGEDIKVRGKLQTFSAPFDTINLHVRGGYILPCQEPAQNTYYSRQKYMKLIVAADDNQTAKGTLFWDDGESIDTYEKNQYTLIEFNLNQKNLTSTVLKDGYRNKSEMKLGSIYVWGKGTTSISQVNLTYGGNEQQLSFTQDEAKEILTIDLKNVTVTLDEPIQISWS
How it was run: (§1)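 Mixed mouse duodenum, jejunum and ileum homogenates were made in 25 mM potassium phosphate pH 6.5 with protease inhibitors (40 μg protein). Held 5 min on ice in McIlvaine buffer pH 4 or 7. Incubated 1 h at 37 °C with test compound (final 150 to 0.005 μM, plus 0), then probe 13 for 30 min at 37 °C. Boiled in Laemmli buffer, 10% SDS–PAGE, Cy5 fluorescence scan.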

GAA = GAA (Mus musculus, UniProt P70699); assay: as above; format: biochemical; conditions: mouse intestine lysate, 1 h at 37 °C
Sequence of GAA (P70699 70-953): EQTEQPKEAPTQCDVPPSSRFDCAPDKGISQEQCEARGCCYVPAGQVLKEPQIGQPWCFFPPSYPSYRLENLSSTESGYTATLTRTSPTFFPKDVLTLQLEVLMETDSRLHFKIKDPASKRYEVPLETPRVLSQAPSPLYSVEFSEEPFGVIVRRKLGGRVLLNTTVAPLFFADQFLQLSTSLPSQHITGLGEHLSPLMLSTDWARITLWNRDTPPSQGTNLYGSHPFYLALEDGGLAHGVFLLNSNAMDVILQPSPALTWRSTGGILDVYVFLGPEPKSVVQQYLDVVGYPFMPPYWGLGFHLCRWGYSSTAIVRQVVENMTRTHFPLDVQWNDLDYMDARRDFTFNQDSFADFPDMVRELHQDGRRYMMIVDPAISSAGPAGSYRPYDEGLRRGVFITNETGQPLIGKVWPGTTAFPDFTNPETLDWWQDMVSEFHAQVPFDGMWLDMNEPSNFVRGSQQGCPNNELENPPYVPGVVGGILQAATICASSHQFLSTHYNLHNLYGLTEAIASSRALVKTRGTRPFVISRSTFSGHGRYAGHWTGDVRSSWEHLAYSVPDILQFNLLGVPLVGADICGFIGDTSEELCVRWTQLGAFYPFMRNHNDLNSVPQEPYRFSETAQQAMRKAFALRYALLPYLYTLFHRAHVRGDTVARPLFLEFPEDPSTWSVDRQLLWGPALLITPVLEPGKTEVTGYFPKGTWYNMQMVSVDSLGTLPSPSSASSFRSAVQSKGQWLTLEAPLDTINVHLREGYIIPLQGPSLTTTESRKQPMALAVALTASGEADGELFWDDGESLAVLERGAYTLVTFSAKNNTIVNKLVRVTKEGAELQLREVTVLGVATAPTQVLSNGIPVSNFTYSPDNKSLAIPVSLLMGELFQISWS
How it was run: as §1

solvolytic stability (spontaneous hydrolysis) [1]: no spontaneous hydrolysis
inhibition of probe 14 labeling of GBA3 (GBA3): no inhibition
inhibition of probe 13 labeling of GANAB (GANAB): time dependent inhibition
inhibition of probe 13 labeling of SIS (sucrase-isomaltase (SIS)): inhibited
inhibition of probe 13 labeling of GAA (GAA): inhibited
SMILES: O=S1(=O)O[C@@H]2[C@H](O)[C@@H](O)[C@H](O)[C@@H](CO)[C@@H]2O1 [Compound 5, 1,6-epi-cyclophellitol cyclosulfate]
